Test results taken from paper PMC9929523 (International Journal for Parasitology: Drugs and Drug …, 2023).
“And” between values parts separate entries of the source, which are not always exact repeats. Identical values can stand only once. Like-named read-outs stand apart in the source and are kept apart here.

Key:
[1] = ref Daneshmend and Homeida, 1987, cited from earlier work
[2] = Hepatic microsomal stability; format: in vitro ADME; details: mouse, liver microsomes, pH 7.4, intrinsic clearance, 1 μM OXA, 0.2 mg protein per ml
Outline: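 Test compound (1 μM) incubated with mouse hepatic microsomes at 1, 0.5 and 0.2 mg/mL in 100 mM potassium phosphate, pH 7.4. Samples filtered and analysed by LC-MS/MS. Log-transformed data gave half-life. CLint (μl/min/mg) = ln2 × incubation volume / (half-life × mg protein). Unbound CLint came from the y-intercept of microsomal concentration vs 1/CLint.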

Formulation solubility = format: physicochemical
Outline: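 The aim was an oral dosing vehicle. Co-solvent solutions (polyethylene glycol or ethanol) were checked for precipitation by diluting 1:10 into saline. A 10 mg/ml solution was prepared in 100 mM acetate buffer, pH 4.5.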

[3] = Clinical human OXA pharmacokinetics; format: in vivo; details: 40 mg/kg dose, assuming dose proportionality
Schistosoma mansoni = test: S. mansoni killing in vitro; format: cell-based
Outline: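 Hamster-derived adult male worms, 10 per well, in DMEM with 10% heat-inactivated FBS and antibiotic/antimycotic. Dosed within 2–4 h of harvest from 100X DMSO spikes: 0–143 μM, triplicate, 45 min at 37 °C, 5% CO2. Second set used 143 μM or DMSO for 15, 30 or 45 min. Worms washed thrice and cultured 14 days, medium changed every other day. Daily survival scored by motility, shedding, opacity and tegument blebbing; Kaplan-Meier curves.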

[4] = Estimation of human hepatic inlet; format: in vivo
[5] = Tissue distribution in wild-type C57Bl/6J mice; format: in vivo, mouse; details: 4-h time point, 100 mg/kg oral dose
Mouse pharmacokinetics = format: in vivo
[6] = Estimation of mouse hepatic inlet
P-gp efflux transporter = test: Tissue distribution in P-gp knockout mice; format: in vivo, mouse; details: wild-type vs P-gp knockout mice, 4 h after 100 mg/kg oral dose
[7] = Blood to plasma ratio, Rb; format: in vitro ADME; details: female, C57Bl/6J, mouse, fresh heparinized whole blood and fresh plasma
Outline: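 Heparinized whole blood from female C57Bl/6J mice and matching fresh plasma were each spiked from a 10 mM DMSO stock to a final 5 μM and held 30 min at 37 °C. Samples were spun at 8000×g for 3 min, extracted into ACN/MeOH with diclofenac internal standard, and measured by LC-MS/MS. Rb = concentration in directly spiked plasma / concentration in plasma from spiked blood.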

S. haematobium = details: meta-analysis, S. haematobium infections; ref Zwang and Olliaro, 2014; cited from earlier work
S. mansoni = details: meta-analysis, S. mansoni infections; ref Zwang and Olliaro, 2014; cited from earlier work
schistosomiasis = details: sub-Saharan Africa; ref Doenhoff et al., 2009; cited from earlier work
[8] = patients n = 9, single oral dose 1000 mg
[9] = female, C57Bl/6J, mouse, plasma, iv, 3 mg/kg
[10] = female, C57Bl/6J, mouse, plasma, po, 100 mg/kg, pH 4.5
[11] = 100 mg/kg PO acetate buffer, WinNonlin one-compartment model
[12] = 100 mg/kg PO acetate buffer, method of residuals

What does the source list for `CC(C)NCC1CCc2cc(CO)c([N+](=O)[O-])cc2N1` (stereo not drawn) [OXA, oxamniquine]?
peak plasma concentrations ([1]; human, approximately 20 mg/kg oral dose): 4 to 7 µM; AUC(0-∞) [1, 8]: 20.2 ± 4.9 µM·h; Cmax [1, 8]: 4.5 ± 0.9 µM; T1/2 [1, 8]: 151 ± 23 min; Tmax [1, 8]: 103 ± 12 min; microsomal CLint at 1 μM [2]: 196 µL/min/mg; solubility dependence on pH (Formulation solubility): increases at low pH; stable solution concentration (Formulation solubility; 100 mM acetate buffer, pH 4.5): 10 mg/mL; expected maximal plasma levels [3]: 9 to 14 µM; worm killing at lower concentrations (Schistosoma mansoni; 35.75 μM and 14.3 μM, 45 min exposure, 14 days): minimal worm killing; worm survival (Schistosoma mansoni; 71.5 μM, 45 min exposure, 14 days): significantly reduced; worm survival (Schistosoma mansoni; 143 μM, 45 min exposure, 14 days): significantly reduced; worm killing (Schistosoma mansoni; 143 μM, 45 min exposure, adult male worms, 14 days): 90%; efficacy of worm killing with shorter exposure times (Schistosoma mansoni; 143 μM, exposure 15 and 30 min): maintained; rate of absorption in the human intestine [4]: approximately 2.5 % per minute; bile concentration relative to liver tissue [5]: 15 fold; Cl clearance (Mouse pharmacokinetics; 100 mg/kg PO, 100 mM acetate buffer pH 4.5): 159 ± 3 mL/min/kg; AUC(0-inf) (Mouse pharmacokinetics; [9]): 1.1 µM·h; Cmax (Mouse pharmacokinetics; [9]): 2.2 ± 0.1 µM; Tmax (Mouse pharmacokinetics; [9]): 5 min; clearance (Mouse pharmacokinetics; [9]): 157 ± 3 mL/min/kg; half-life (Mouse pharmacokinetics; [9]): 51 ± 6 min; AUC(0-inf) (Mouse pharmacokinetics; [10]): 26.1 ± 1.7 µM·h; CL/F (Mouse pharmacokinetics; [10]): 230 ± 14 mL/min/kg; Cmax (Mouse pharmacokinetics; [10]): 11.8 ± 1.6 µM; Tmax (Mouse pharmacokinetics; [10]): 50 min; bioavailability (Mouse pharmacokinetics; [10]): 69.5 ± 5.3%; half-life (Mouse pharmacokinetics; [10]): 58 ± 6 min; Inlet Concentration (portal) [6, 11]: 118 µM and 118 ± 10 µM; ka absorption rate constant [6, 11]: 0.043 min⁻¹; Inlet Concentration (portal) [6, 12]: 132 µM and 132 ± 11 µM; ka absorption rate constant [6, 12]: 0.049 min⁻¹; k el ([6]; C57Bl/6J, mouse, in vivo, po, 100 mg/kg, ke elimination rate constant, 100 mg/kg PO acetate buffer, method of residuals): 0.0002 s⁻¹; fraction orally absorbed (Fa x Fg) ([6]; mouse, true value could range between 0.7 and 1): 0.7; impact of efflux transporter P-gp on tissue distribution (P-gp efflux transporter): no indication that the efflux transporter P-gp impacts tissue distribution; blood plasma ratio at 30 min, 5 μM [7]: 1.6

Which results are given for `O=C(C1CCCCC1)N1CC(=O)N2CCc3ccccc3C2C1` (stereo not drawn) [praziquantel]?
cure rate (S. haematobium): 77.1%; cure rate (S. mansoni): 76.7%; cure rates (schistosomiasis): 60–90%
